Source: ChEMBL document CHEMBL2385032, “Dual-functional abeo-taxane derivatives destabilizing microtubule equilibrium and inhibiting NF-κB activation” (2013)
Activity calls are given as the source filed them. The rule behind the calls is not given here.

What was measured:
T47D = assay: Cytotoxicity against human T47D cells; type: functional
Procedure, shortened: (§1)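 NCI-60 human tumor cell line screen run by standard NCI protocol: single-dose prescreen at 10 μM, then multi-dose testing of compounds giving over 50% growth inhibition; GI50 = concentration for 50% growth inhibition.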

LOX IMVI = assay: Cytotoxicity against human LOXIMVI cells; type: functional
HCT-116 [1] = assay: Cytotoxicity against human HCT116 cells; type: functional; procedure, shortened: as §1
DU-145 = assay: Cytotoxicity against human DU145 cells; type: functional; procedure, shortened: as §1
SNB-19 = assay: Cytotoxicity against human SNB19 cells; type: functional; procedure, shortened: as §1
MOLT-4 = assay: Cytotoxicity against human MOLT4 cells; type: functional; procedure, shortened: as §1
RXF 393 = assay: Cytotoxicity against human RXF393 cells; type: functional; procedure, shortened: as §1
NCI-H322M = assay: Cytotoxicity against human NCI-H322M cells; type: functional; procedure, shortened: as §1
OVCAR-3 = assay: Cytotoxicity against human OVCAR3 cells; type: functional; procedure, shortened: as §1
HEK-293T [2] = assay: Inhibition of TNF-alpha induced NF-kapppaB activation in HEK293T cells at 1.25 to 5 uM incubated 1 hr prior to TNF-alpha addition measured after 18 hrs by luciferase reporter gene assay; type: cell-based; conditions: Homo sapiens
HCT-116 [3] = assay: Cell cycle arrest in human HCT116 cells assessed as accumulation at G2/M phase at 1 uM after 12 hrs by propidium iodide staining-based FACS analysis (reference value: 20.40 to 22.32 %); type: functional
HCT-116 [4] = assay: Cell cycle arrest in human HCT116 cells assessed as accumulation at G2/M phase after 12 hrs by propidium iodide staining-based FACS analysis; type: functional
HCT-116 [5] = assay: Cell cycle arrest in human HCT116 cells assessed as reduction in G0/G1 phase after 12 hrs by propidium iodide staining-based FACS analysis; type: functional
HEK-293T [6] = assay: Inhibition of TNF-alpha induced NF-kapppaB activation in HEK293T cells incubated 1 hr prior to TNF-alpha addition measured after 18 hrs by luciferase reporter gene assay; type: cell-based; conditions: Homo sapiens
Procedure, shortened: (§2)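 HEK 293T cells transiently transfected 12 h with pNFκB-luc and pRL-TK, pretreated 1 h with compound (0.31–2.50 μM) or DMSO, then stimulated with TNF-α 25 ng/mL for 18 h; firefly and Renilla luciferase read by dual-luciferase assay. Data from one of three independent experiments.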

HCT-116 [7] = assay: Induction of apoptosis in human HCT116 cells assessed as early apoptotic cells at 2 uM after 24 hrs by AnnexinV-FITC/PI staining-based flow cytometry (reference value: 2.17 %); type: functional
Tubulin (Homo sapiens) = Tubulin (Homo sapiens) (UniProt P68371+Q9H4B7+P0DPH7+P68366+Q13509+Q71U36+P04350+Q3ZCM7+P07437+P68363+Q9BQE3+Q6PEY2+Q13885+Q9BVA1+Q9BUF5); assay: Inhibition of tubulin (unknown origin) polymerization assessed as destabilization of microtubule at 15 uM by fluorescence assay; type: protein-complex assay
Procedure, shortened: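 Cell-free tubulin polymerization kit; tubulin mixed with DMSO control, 500 μM CaCl2, 3 μM paclitaxel or test compounds at 15 or 30 μM; polymerization followed kinetically by fluorescence, excitation 340 nm, emission 420 nm, in a temperature-regulated fluorimeter. Three independent experiments in triplicate.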

HCT-116 [8] = assay: Induction of apoptosis in human HCT116 cells at 1 uM after 24 hrs by AnnexinV-FITC/PI staining-based flow cytometry; type: functional
HCT-116 [9] = assay: Induction of apoptosis in human HCT116 cells assessed as late apoptotic cells at 1 uM after 24 hrs by AnnexinV-FITC/PI staining-based flow cytometry (reference value: 2.53 %); type: functional
HCT-116 [10] = assay: Cell cycle arrest in human HCT116 cells assessed as accumulation at S phase at 2 uM after 12 hrs by propidium iodide staining-based FACS analysis (reference value: 20.48 to 23.62 %); type: functional
HEK-293T [11] = assay: Inhibition of TNF-alpha induced NF-kapppaB activation in HEK293T cells at 1.25 uM incubated 1 hr prior to TNF-alpha addition measured after 18 hrs by luciferase reporter gene assay; type: cell-based; conditions: Homo sapiens; procedure, shortened: as §2
HCT-116 [12] = assay: Cell cycle arrest in human HCT116 cells assessed as accumulation at G0/G1 phase at 1 uM after 12 hrs by propidium iodide staining-based FACS analysis (reference value: 54.63 to 55.88 %); type: functional
Homo sapiens [13] = species: Homo sapiens; assay: Induction of microtubule depolymerization in human PC3 interphase cells at 2 uM after 24 hrs by DAPI staining-based immunofluorescence microscopic analysis; type: cell-based
Procedure, shortened: (§3)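 PC-3 cells grown on chamber slides 36 h, then treated 24 h (test agents 2, 5 or 10 μM; reference agents 200 nM); fixed in 4% paraformaldehyde, permeabilized with 0.5% Triton X-100, stained with anti-α-tubulin monoclonal plus FITC secondary and DAPI for nuclei; spindle and microtubule morphology by fluorescence microscopy.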

HEK-293T [14] = assay: Inhibition of TNF-alpha induced NF-kapppaB activation in HEK293T cells at 0.31 uM incubated 1 hr prior to TNF-alpha addition measured after 18 hrs by luciferase reporter gene assay; type: cell-based; conditions: Homo sapiens; procedure, shortened: as §2
HCT-116 [15] = assay: Cell cycle arrest in human HCT116 cells assessed as accumulation at G0/G1 phase at 2 uM after 12 hrs by propidium iodide staining-based FACS analysis (reference value: 54.63 to 55.88 %); type: functional
HEK-293T [16] = assay: Inhibition of TNF-alpha induced NF-kapppaB activation in HEK293T cells at 0.62 uM incubated 1 hr prior to TNF-alpha addition measured after 18 hrs by luciferase reporter gene assay; type: cell-based; conditions: Homo sapiens; procedure, shortened: as §2
Homo sapiens [17] = species: Homo sapiens; assay: Induction of microtubule depolymerization in human PC3 mitotic cells assessed as abnormal spindles at 2 uM after 24 hrs by DAPI staining-based immunofluorescence microscopic analysis; type: cell-based; procedure, shortened: as §3
HCT-116 [18] = assay: Induction of apoptosis in human HCT116 cells assessed as early apoptotic cells at 1 uM after 24 hrs by AnnexinV-FITC/PI staining-based flow cytometry (reference value: 2.17 %); type: functional
HCT-116 [19] = assay: Induction of apoptosis in human HCT116 cells at 2 uM after 24 hrs by AnnexinV-FITC/PI staining-based flow cytometry; type: functional
HCT-116 [20] = assay: Induction of apoptosis in human HCT116 cells after 24 hrs by AnnexinV-FITC/PI staining-based flow cytometry; type: functional, cell-based
HCT-116 [21] = assay: Cell cycle arrest in human HCT116 cells assessed as accumulation at S phase at 1 uM after 12 hrs by propidium iodide staining-based FACS analysis (reference value: 20.48 to 23.62 %); type: functional
HCT-116 [22] = assay: Induction of apoptosis in human HCT116 cells assessed as late apoptotic cells at 2 uM after 24 hrs by AnnexinV-FITC/PI staining-based flow cytometry (reference value: 2.53 %); type: functional
PC-3 = assay: Induction of microtubule depolymerization in human PC3 cells at 200 nM after 24 hrs by DAPI staining-based immunofluorescence microscopic analysis; type: cell-based; procedure, shortened: as §3

**Q.** For `C=C1[C@@H](OC(=O)[C@@H](O)[C@H](NC(=O)OC(C)(C)C)c2ccccc2)C[C@H](OC(C)=O)[C@@]2(C)[C@@H](OC(C)=O)[C@H](OC(=O)c3ccccc3)C3=C(C)[C@@H](O)C[C@@]3(C(C)(C)O)[C@@H](OC(C)=O)[C@H]12`, which GI50 (T47D) is on record?
**A.** > 100 µM

**Q.** And the GI50 (LOX IMVI)?
**A.** > 100 µM

**Q.** What about the GI50 (HCT-116 [1]) of the same compound?
**A.** 45.2 µM

**Q.** What about the GI50 (DU-145) of the same compound?
**A.** 72.4 µM

**Q.** And the GI50 (SNB-19)?
**A.** > 100 µM

**Q.** And the GI50 (MOLT-4)?
**A.** 83.3 µM

**Q.** And the GI50 (RXF 393)?
**A.** 26.6 µM

**Q.** What about the GI50 (NCI-H322M) of the same compound?
**A.** > 100 µM

**Q.** And the GI50 (OVCAR-3)?
**A.** 28.4 µM

**Q.** How did the GI50 (T47D) turn out when `C=C1C(=O)C=C[C@@]2(C)[C@@H](OC(C)=O)[C@H](OC(=O)c3ccccc3)C3=C(C)[C@@H](OC(=O)[C@H](O)[C@@H](NC(=O)c4ccccc4)c4ccccc4)C[C@@]3(C(C)(C)O)[C@@H](OC(C)=O)[C@H]12` was run?
**A.** 1.7 µM

**Q.** And the GI50 (LOX IMVI)?
**A.** 1.57 µM

**Q.** What about the GI50 (HCT-116 [1]) of the same compound?
**A.** 0.77 µM

**Q.** And the GI50 (DU-145)?
**A.** 1.66 µM

**Q.** What about the GI50 (SNB-19) of the same compound?
**A.** 15.3 µM

**Q.** What about the GI50 (MOLT-4) of the same compound?
**A.** 2.48 µM

**Q.** And the GI50 (RXF 393)?
**A.** 0.52 µM

**Q.** And the GI50 (NCI-H322M)?
**A.** 4.69 µM

**Q.** What about the GI50 (OVCAR-3) of the same compound?
**A.** 1.33 µM

**Q.** Which results are given for `C=C1C(=O)O[C@@H]2C3O[C@]3(C)CC/C=C(\C)CC[C@@H]12` (stereo partly specified)?
**A.** inhibition (HEK-293T [2]): Active; GI50 (HCT-116 [1]): 10 µM; GI50 (SNB-19): 63.1 µM; GI50 (MOLT-4): 15.8 µM; GI50 (RXF 393): 12.6 µM; GI50 (NCI-H322M): 19.9 µM; GI50 (OVCAR-3): 19.9 µM

**Q.** For `C=C1C(=O)C[C@H](OC(C)=O)[C@@]2(C)[C@@H](OC(C)=O)[C@H](OC(=O)c3ccccc3)C3=C(C)[C@@H](OC(=O)[C@H](O)[C@@H](NC(=O)c4ccccc4)c4ccccc4)C[C@@]3(C(C)(C)O)[C@@H](OC(C)=O)[C@H]12`, which Activity (HCT-116 [3]) is on record?
**A.** 29.81%

**Q.** What about the Activity (HCT-116 [4]) of the same compound?
**A.** Dose-dependent effect

**Q.** What about the Activity (HCT-116 [5]) of the same compound?
**A.** Dose-dependent effect

**Q.** What about the inhibition (HEK-293T [6]) of the same compound?
**A.** Dose-dependent effect

**Q.** And the Activity (HCT-116 [7])?
**A.** 5.87%

**Q.** And the GI50 (T47D)?
**A.** 1.86 µM

**Q.** And the inhibition (Tubulin (Homo sapiens))?
**A.** Active

**Q.** What about the Activity (HCT-116 [8]) of the same compound?
**A.** 8.54%

**Q.** And the GI50 (LOX IMVI)?
**A.** 1.86 µM

**Q.** What about the Activity (HCT-116 [9]) of the same compound?
**A.** 2.82%

**Q.** What about the GI50 (HCT-116 [1]) of the same compound?
**A.** 1.28 µM

**Q.** And the Activity (HCT-116 [10])?
**A.** 18.27%

**Q.** What about the GI50 (DU-145) of the same compound?
**A.** 1.59 µM

**Q.** What about the inhibition (HEK-293T [11]) of the same compound?
**A.** 37%

**Q.** What about the Activity (HCT-116 [12]) of the same compound?
**A.** 55.02%

**Q.** And the Activity (Homo sapiens [13])?
**A.** Active

**Q.** And the inhibition (HEK-293T [14])?
**A.** 14%

**Q.** And the Activity (HCT-116 [15])?
**A.** 44.75%

**Q.** What about the inhibition (HEK-293T [16]) of the same compound?
**A.** 27%

**Q.** What about the GI50 (SNB-19) of the same compound?
**A.** 33.7 µM

**Q.** And the Activity (Homo sapiens [17])?
**A.** Active

**Q.** What about the Activity (HCT-116 [18]) of the same compound?
**A.** 2.11%

**Q.** And the Activity (HCT-116 [19])?
**A.** 20.36%

**Q.** And the Activity (HCT-116 [20])?
**A.** Dose-dependent effect

**Q.** What about the GI50 (MOLT-4) of the same compound?
**A.** 0.65 µM

**Q.** What about the Activity (HCT-116 [21]) of the same compound?
**A.** 14.39%

**Q.** And the GI50 (RXF 393)?
**A.** 1.29 µM

**Q.** What about the GI50 (NCI-H322M) of the same compound?
**A.** 18.5 µM

**Q.** What about the Activity (HCT-116 [22]) of the same compound?
**A.** 14%

**Q.** What about the GI50 (OVCAR-3) of the same compound?
**A.** 1.72 µM

**Q.** `COc1ccc(/C=C\c2cc(OC)c(OC)c(OC)c2)cc1O` was tested. Which Activity (PC-3) did it give?
**A.** Active
